# Results reported in PMC11868578 (Nature Communications, 2025).
# Tests used:
# [1] = system: N-YFP IBs (N protein condensates); test: N-YFP inclusion bodies; format: cell-based, Nicotiana benthamiana
# TSWV = test: Anti-TSWV assay, half-leaf method on Nicotiana glutinosa; format: in vivo, tomato spotted wilt virus; details: for Curative effect (%) / Inactive effect (%) (inactivation activity) / Protective effect (%): 500 µg/mL, half-leaf method, N. glutinosa, mean ± SD, n = 3; for EC50: Orthotospovirus tomatomaculae, in Nicotiana glutinosa
# Summary of the method: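 Half-leaf test on healthy N. glutinosa, leaves pre-dusted with carborundum and virus extract brushed on. Curative: leaves rinsed 30 min after inoculation, then agent put on the right half. Protective: agent put on 12 h before inoculation. Inactivation: agent mixed 1:1 with virus extract on ice for 30 min, then put on the right half; left half got buffer-diluted virus. Plants grown at 25 °C day/23 °C night. Lesions counted after about 2 days. EC50 from 31.25–500 µg/mL.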
# PVY = test: Inactivation activity against PVY; format: in vivo; details: read-out: Inhibition rate (inactivation activity) against PVY
# PMMoV = test: Inactivation activity against PMMoV; format: in vivo; details: read-out: Inhibition rate (inactivation activity) against PMMoV
# N WT (NWT) = biological target: T1, N WT (NWT) (Tomato spotted wilt virus (TSWV), UniProt P26000 1-258); test: BLI
# T1 sequence: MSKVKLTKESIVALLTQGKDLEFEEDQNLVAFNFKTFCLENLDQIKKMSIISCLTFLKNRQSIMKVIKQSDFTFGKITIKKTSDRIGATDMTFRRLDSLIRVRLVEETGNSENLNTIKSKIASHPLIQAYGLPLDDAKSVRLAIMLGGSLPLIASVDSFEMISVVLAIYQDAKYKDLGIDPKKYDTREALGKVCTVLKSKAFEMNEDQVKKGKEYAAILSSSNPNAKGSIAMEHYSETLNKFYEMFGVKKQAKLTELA
Molecule,"Effect on N-YFP particle number, leaves treated at 36 h ([1]; 36 hpi)","Effect on large N-YFP granules, leaves treated at 72 h ([1]; 72 hpi)",Curative effect (%) (TSWV),Inactive effect (%) (inactivation activity) (TSWV),Protective effect (%) (TSWV),Inactive effect (%) (inactivation activity) (TSWV; listed as ningnanmycin),EC50 (TSWV) [µg/mL],inhibition at 500 µg/mL (PVY) [%],inhibition at 500 µg/mL (PMMoV) [%],Inactive effect (%) (inactivation activity) (TSWV; listed as ribavirin),Kd (N WT (NWT)) [nM]
"OCCCCCCO [1,6-hexanediol]",significant reduction in particle number,difficult to observe a significant decrease in the number of large particles,,,,,,,,,
CNCC(=O)N[C@@H](CO)C(=O)N[C@H]1[C@H](O)[C@@H](O)[C@H](n2ccc(N)nc2=O)O[C@@H]1C(N)=O [Ningnanmycin],,,57.9 ± 1.5,69.3 ± 2.4,61.7 ± 5.2,69.3,149 ± 8.7,77.6,72,,
NC(=O)c1ncn([C@@H]2O[C@H](CO)[C@@H](O)[C@H]2O)n1 [Ribavirin],,,39.2 ± 3.2,43.7 ± 7.5,40.4 ± 6.8,,802 ± 12.6,55.3,56.5,43.7,
GAGAGCAAUUGUGUCAGAA (ssRNA) [biotinylated RNA (BLI)],,,,,,,,,,,7.3
